Starred links: 1 amine or outer side, 2 acyl side, 3 side chain; linkers in the order of their positions; H or OH if unused. Positions of bridges follow the written chain, without caps; N, C: chain ends. Non-standard residues stand in square brackets, D forms with d. Residues, ends and D or L forms follow the SMILES beside them. X1 = O=C(CC1(S[*:2])CCCCC1)[*:1]; Orn = NCCC[C@H](N)C(=O)O
Assays:
[1] = organism: Rattus norvegicus; test: Antioxytoxic activity in vitro in isolated uteri from estrogen pretreated rats suspended in Mg-free Dyke-Hastings solution.; settings: read-out: pA2 (converted)
[2] = system: Rattus norvegicus; test: (§1) Antivasopressor activity in vivo in phenoxybenzamine pre-treated rats.; assay type: functional, organism-based; settings: read-out: pA2 (converted)
How it was run: (§2)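 Rats pretreated with phenoxybenzamine, under urethane anesthesia; antagonist given iv; agonist USP Posterior Pituitary Reference Standard; read-out is pressor response. Effective dose (nmol/kg) is the dose that cuts the response to 2X units of agonist to that of 1X unit, interpolated semilogarithmically from bracketing doses. pA2 assumes a 67 mL/kg distribution volume. SEM is given where there are ≥4 independent estimates.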

[3] = system: Rattus norvegicus; test: Antioxytocic potencies (change in interuterine pressure) in vivo in estrogen pre-treated rats.; assay type: functional, organism-based; settings: read-out: pA2 (converted)
How it was run: (§3)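 Rats pretreated with estrogen, under urethane anesthesia; antagonist given iv; read-out is change in integrated intrauterine pressure; agonist synthetic oxytocin. Effective dose (nmol/kg) is the dose that cuts the response to 2X units of agonist to the response to 1X unit, interpolated on a semilog scale from doses above and below it. pA2 is derived assuming a 67 mL/kg distribution volume.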

[4] = organism: Rattus norvegicus; test: Antioxytoxic activity in vitro in isolated uteri from estrogen pretreated rats suspended in Mg supplemented Dyke-Hastings solution.; assay type: functional; settings: read-out: pA2 (converted)
How it was run: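 Isolated rat uterus in bath medium with Mg2+; agonist USP Posterior Pituitary Reference Standard. pA2 is the −log of the effective molar antagonist concentration that reduces the response to a dose of agonist to the response to half that dose. It is interpolated semilogarithmically from concentrations above and below it. SEM is given where there are ≥4 independent estimates.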

[5] = system: Rattus norvegicus; test: as §1; assay type: functional
How it was run: as §2

[6] = system: Rattus norvegicus; test: In vivo inhibition of estrogen induced changes in interuterine pressure in rats.; assay type: functional
How it was run: as §3

[7] = system: Rattus norvegicus; test: Antiantidiuretic activity in vivo in hydrated rats under ethanol anaesthesia.; assay type: functional, organism-based; settings: Urine, read-out: pA2 (converted)
How it was run: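 Hydrated rats under ethanol anaesthesia; antagonist given iv against the USP Posterior Pituitary Reference Standard as agonist. Effective dose (nmol/kg) is the dose that cuts the response to 2x units of agonist to equal the response to 1x unit. It is estimated by interpolation on a semilog scale between doses above and below it. pA2 assumes a volume of distribution of 67 mL/kg. Where SEM is given, n ≥4 estimates.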

| Compound | Kb [1] | Kb [2] | Kb [3] | Kb [4] | ED [5] | ED [6] | Kb [7] |
| --- | --- | --- | --- | --- | --- | --- | --- |
| CC[C@H](C)[C@@H]1NC(=O)[C@H](Cc2ccc(OC)cc2)NC(=O)CC2(CCCCC2)SSC[C@@H](C(=O)N2CCC[C@H]2C(=O)N[C@@H](CCCN)C(=O)N[C@@H](C)C(N)=O)NC(=O)[C@H](CC(N)=O)NC(=O)[C@H]([C@@H](C)O)NC1=O [listing 1 of 2 here] | 24 nM | 112 nM | 34.7 nM | 6.31 nM |  |  |  |
| CC[C@H](C)[C@@H]1NC(=O)[C@H](Cc2ccc(OC)cc2)NC(=O)CC2(CCCCC2)SSC[C@@H](C(=O)N2CCC[C@H]2C(=O)N[C@@H](CCCN)C(=O)N[C@@H](C)C(N)=O)NC(=O)[C@H](CC(N)=O)NC(=O)[C@H]([C@@H](C)O)NC1=O [listing 2 of 2 here] |  |  |  |  | 8.1 nM/kg | 2.4 nM/kg |  |
| CC[C@H](C)[C@@H]1NC(=O)[C@@H](Cc2ccccc2)NC(=O)CC2(CCCCC2)SSC[C@@H](C(=O)N2CCC[C@H]2C(=O)N[C@@H](CCCN=C(N)N)C(=O)NCC(N)=O)NC(=O)[C@H](CC(N)=O)NC(=O)[C@H](C(C)C)NC1=O | 12.9 nM | 229 nM | 34.7 nM | 5.62 nM |  |  | 617 nM |
| CC[C@H](C)[C@@H]1NC(=O)[C@@H](Cc2ccc(OC)cc2)NC(=O)CC2(CCCCC2)SSC[C@@H](C(=O)N2CCC[C@H]2C(=O)N[C@@H](CCCN=C(N)N)C(=O)NCC(N)=O)NC(=O)[C@H](CC(N)=O)NC(=O)[C@H](C(C)C)NC1=O | 22.4 nM | 15.1 nM | 33.1 nM | 5.62 nM |  |  | 132 nM |
| CC[C@H](C)[C@@H]1NC(=O)[C@H](Cc2ccc(OC)cc2)NC(=O)CC2(CCCCC2)SSC[C@@H](C(=O)N2CCC[C@H]2C(=O)N[C@@H](CCCN)C(=O)N[C@@H](CCCN=C(N)N)C(N)=O)NC(=O)[C@H](CC(N)=O)NC(=O)[C@H]([C@@H](C)O)NC1=O [listing 1 of 2 here] | 20.4 nM | 11 nM | 28.8 nM | 5.5 nM |  |  |  |
| CC[C@H](C)[C@@H]1NC(=O)[C@H](Cc2ccc(OC)cc2)NC(=O)CC2(CCCCC2)SSC[C@@H](C(=O)N2CCC[C@H]2C(=O)N[C@@H](CCCN)C(=O)N[C@@H](CCCN=C(N)N)C(N)=O)NC(=O)[C@H](CC(N)=O)NC(=O)[C@H]([C@@H](C)O)NC1=O [listing 2 of 2 here] |  |  |  |  | 0.76 nM/kg | 2.3 nM/kg |  |
| CCOc1ccc(C[C@H]2NC(=O)CC3(CCCCC3)SSC[C@@H](C(=O)N3CCC[C@H]3C(=O)N[C@@H](CCCNC(N)=O)C(=O)NCC(N)=O)NC(=O)[C@H](CC(N)=O)NC(=O)[C@H](C(C)C)NC(=O)[C@H](Cc3ccccc3)NC2=O)cc1 | 2.45 nM | 11.7 nM | 25.7 nM | 14.8 nM |  |  | 309 nM |
| COc1ccc(C[C@H]2NC(=O)CC3(CCCCC3)SSC[C@@H](C(=O)N3CCC[C@H]3C(=O)N[C@@H](CCCN=C(N)N)C(=O)NCC(N)=O)NC(=O)[C@H](CC(N)=O)NC(=O)[C@H](CCC(N)=O)NC(=O)[C@H](Cc3ccccc3)NC2=O)cc1 | 13.5 nM | 5.37 nM | 33.9 nM | 4.79 nM |  |  | 105 nM |
| COc1ccc(C[C@@H]2NC(=O)CC3(CCCCC3)SSC[C@@H](C(=O)N3CCC[C@H]3C(=O)N[C@@H](CCCN=C(N)N)C(=O)NCC(N)=O)NC(=O)[C@H](CC(N)=O)NC(=O)[C@H](CCC(N)=O)NC(=O)[C@H](Cc3ccccc3)NC2=O)cc1 |  |  |  |  | 0.16 nM/kg | 17 nM/kg |  |
| COc1ccc(C[C@H]2NC(=O)CC3(CCCCC3)SSC[C@@H](C(=O)N3CCC[C@H]3C(=O)N[C@@H](CCCN=C(N)N)C(=O)NCC(N)=O)NC(=O)[C@H](CC(N)=O)NC(=O)[C@H](C(C)C)NC(=O)[C@H](Cc3ccccc3)NC2=O)cc1 | 11 nM | 3.31 nM | 26.9 nM | 14.8 nM |  |  | 17 nM |
| COc1ccc(C[C@H]2NC(=O)CC3(CCCCC3)SSC[C@@H](C(=O)N3CC=C[C@H]3C(=O)N[C@@H](CCCN=C(N)N)C(=O)NCC(N)=O)NC(=O)[C@H](CC(N)=O)NC(=O)[C@H](C(C)C)NC(=O)[C@H](Cc3ccccc3)NC2=O)cc1 | 13.2 nM | 8.32 nM |  | 110 nM |  |  | 24.5 nM |
| COc1ccc(C[C@@H]2NC(=O)CC3(CCCCC3)SSC[C@@H](C(=O)N3CCC[C@H]3C(=O)N[C@@H](CCCN=C(N)N)C(=O)NCC(N)=O)NC(=O)[C@H](CC(N)=O)NC(=O)[C@H](C(C)C)NC(=O)[C@H](Cc3ccccc3)NC2=O)cc1 | 4.37 nM |  | 115 nM | 13.5 nM |  |  | 44.7 nM |
| CC[C@H](C)[C@@H]1NC(=O)[C@H](Cc2ccc(OC)cc2)NC(=O)CC2(CCCCC2)SSC[C@@H](C(=O)N2CCC[C@H]2C(=O)N[C@@H](CCCN)C(=O)NCC(N)=O)NC(=O)[C@H](CC(N)=O)NC(=O)[C@H](CCC(N)=O)NC1=O (Y(Me)IQNCP[Orn]G-NH2; linker N-5 via X1) | 3.02 nM | 11 nM | 42.7 nM | 13.2 nM |  |  |  |
| CC[C@H](C)[C@@H]1NC(=O)[C@H](Cc2ccc(OC)cc2)NC(=O)CC2(CCCCC2)SSC[C@@H](C(=O)N2CCC[C@H]2C(=O)N[C@@H](CCCN)C(N)=O)NC(=O)[C@H](CC(N)=O)NC(=O)[C@H]([C@@H](C)O)NC1=O (Y(Me)ITNCP[Orn]-NH2; linker N-5 via X1) | 6.76 nM | 105 nM | 24.5 nM | 2.75 nM |  |  | ~1580 nM |
| CC[C@H](C)[C@@H]1NC(=O)[C@H](Cc2ccc(OC)cc2)NC(=O)CC2(CCCCC2)SSC[C@@H](C(=O)N2CCC[C@H]2C(=O)N[C@@H](CCCN)C(=O)O)NC(=O)[C@H](CC(N)=O)NC(=O)[C@H]([C@@H](C)O)NC1=O (Y(Me)ITNCP[Orn]-OH; linker N-5 via X1) | 12.9 nM | 331 nM | 20.4 nM | 5.75 nM |  |  | ~5010 nM |
| CC[C@H](C)[C@@H]1NC(=O)[C@H](Cc2ccc(OC)cc2)NC(=O)CC2(CCCCC2)SSC[C@@H](C(=O)N2CCC[C@H]2C(=O)N[C@@H](CCCN)C(=O)NCC(N)=O)NC(=O)[C@H](CC(N)=O)NC(=O)[C@H]([C@@H](C)O)NC1=O (Y(Me)ITNCP[Orn]G-NH2; linker N-5 via X1) | 9.55 nM | 141 nM | 28.2 nM | 3.89 nM |  |  | ~5010 nM |
| CC[C@H](C)[C@@H]1NC(=O)[C@H](Cc2ccc(OC)cc2)NC(=O)CC2(CCCCC2)SSC[C@@H](C(=O)N2CCC[C@H]2C(=O)N[C@@H](CCCN)C(=O)N[C@@H](CC(C)C)C(N)=O)NC(=O)[C@H](CC(N)=O)NC(=O)[C@H]([C@@H](C)O)NC1=O (Y(Me)ITNCP[Orn]L-NH2; linker N-5 via X1) | 16.6 nM | 407 nM | 26.9 nM | 3.47 nM |  |  |  |
| CC[C@H](C)[C@@H]1NC(=O)[C@H](Cc2ccc(OC)cc2)NC(=O)CC2(CCCCC2)SSC[C@@H](C(=O)N2CCC[C@H]2C(=O)N[C@@H](CCCN)C(=O)N[C@@H](Cc2ccc(O)cc2)C(N)=O)NC(=O)[C@H](CC(N)=O)NC(=O)[C@H]([C@@H](C)O)NC1=O (Y(Me)ITNCP[Orn]Y-NH2; linker N-5 via X1) | 23.4 nM | 95.5 nM | 14.8 nM | 5.25 nM |  |  |  |
| CCOc1ccc(C[C@H]2NC(=O)CC3(CCCCC3)SSC[C@@H](C(=O)N3CCC[C@H]3C(=O)N[C@@H](CCCN=C(N)N)C(=O)NCC(N)=O)NC(=O)[C@H](CC(N)=O)NC(=O)[C@H](C(C)C)NC(=O)[C@H](Cc3ccccc3)NC2=O)cc1 ([dY](Et)FVNCPRG-NH2; linker N-5 via X1) |  | 6.03 nM | 33.9 nM |  |  |  | 15.5 nM |
| CC[C@H](C)[C@@H]1NC(=O)C(Cc2ccc(OC)cc2)NC(=O)CC2(CCCCC2)SSC[C@@H](C(=O)N2CCC[C@H]2C(=O)N[C@@H](CCCN=C(N)N)C(=O)NCC(N)=O)NC(=O)[C@H](CC(N)=O)NC(=O)[C@H](CCC(N)=O)NC1=O (stereo in doubt) | 1.91 nM | 8.32 nM | 15.8 nM | 3.24 nM |  |  |  |
| CC[C@H](C)[C@@H]1NC(=O)C(Cc2ccc(OC)cc2)NC(=O)CC(C)(C)SSC[C@@H](C(=O)N2CCC[C@H]2C(=O)N[C@@H](CCCN=C(N)N)C(=O)NCC(N)=O)NC(=O)[C@H](CC(N)=O)NC(=O)[C@H](C(C)C)NC1=O (stereo in doubt) | 17.8 nM | 3.47 nM | 26.9 nM | 7.76 nM |  |  |  |
| CC[C@H](C)[C@@H]1NC(=O)C(Cc2ccc(OC)cc2)NC(=O)CC(C)(C)SSC[C@@H](C(=O)N2CCC[C@H]2C(=O)N[C@@H](CCCN=C(N)N)C(=O)NCC(N)=O)NC(=O)[C@H](CC(N)=O)NC(=O)[C@H](CCC(N)=O)NC1=O (stereo in doubt) | 0.759 nM | 3.55 nM | 24.5 nM | 1.95 nM |  |  |  |
| CC[C@H](C)[C@@H]1NC(=O)C(Cc2ccc(OC)cc2)NC(=O)CC2(CCCCC2)SSC[C@@H](C(=O)N2CCC[C@H]2C(=O)N[C@@H](CCCCN)C(=O)NCC(N)=O)NC(=O)[C@H](CC(N)=O)NC(=O)[C@H](CCC(N)=O)NC1=O (stereo in doubt) | 23.4 nM | 20.9 nM | 58.9 nM | 15.5 nM |  |  |  |

Reference: ChEMBL document CHEMBL1124668, “Solid-phase synthesis of 16 potent (selective and nonselective) in vivo antagonists of oxytocin” (J Med Chem, 1989)
